Bioassay records from PubChem.
Rows were chosen to be rich in hits. Some 1.1% of all compounds tested hit in one or more screens of this group.
Arrestin-AP2 inh = inhibitors of beta-arrestin/AP2 binding, primary screen, biochemical, GPCR trafficking, flow cytometry; beta-arrestin 1 C-terminal peptide binding to AP2 beta2-adaptin appendage (human); FITC-arrestin peptide / GST-AP2 beads; AP2 beta2 appendage carries R879A mutation; inhibition, % at 10 µM; 0.31% of 340,000 active;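 active = inhibition above a set limit, near 3 SD of compounds lacking own fluorescence, cut at about 54% in these data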;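 note: plate controls were DMSO wells for no effect and 5 µM unlabelled arrestin peptide for full effect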
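system = GST-tagged AP2 beta2-adaptin appendage (R879A) on 4 µm glutathione beads | reagent = FITC-labelled arrestin peptide probe, 50 nM final | schedule = compound with beads 12 min RT, then probe 1 h RT | signal = HyperCyt-sampled flow cytometry, FL1 channel, ex 488/em 535 nm | read-out = percent response from loss of bead-bound FITC fluorescence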
SENP1 inh = human SENP1 catalytic domain inhibitors, primary screen, biochemical, FRET, uHTS; inhibition, % at 10 µM; Sentrin-specific protease 1 (Homo sapiens), Q9P0U3; 0.21% of 360,000 active; recombinant SENP1 catalytic domain, CyPet-SUMO1-YPet FRET cleavage;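 active = inhibition at least 30% at 10 µM, raw YFP signal under a set limit, fluorescence ratio 0.5 to 1.5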;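 note: 0% = enzyme with DMSO and 100% = no enzyme wells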
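system = hSENP1 catalytic domain, recombinant | reagent = SFCypet-SUMO1-SFYpet substrate at 25 nM | doses = one dose per compound, 10 µM, 0.5% DMSO | incubation = enzyme reaction for 50 min at room temperature, dark | measured by = FRET, CFP and YFP emission | controls = no-enzyme low, enzyme-DMSO high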
FAS-TE inh = FAS thioesterase domain inhibitors, primary screen, biochemical, fluorescence intensity, uHTS; Fatty acid synthase (Homo sapiens), P49327; recombinant FAS-TE, OMFH fluorogenic substrate, fluorescence endpoint; inhibition, % at 15 µM; 0.67% of 360,000 active; AID 602261, 2012;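 active = compounds whose normalised, plate-corrected inhibition of enzyme fluorescence in the single-dose primary screen is 50% or more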;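 note: 0% = DMSO with enzyme and 100% = substrate without enzyme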
Target sequence (P49327 whole entry, looked up, the tested form may be a part): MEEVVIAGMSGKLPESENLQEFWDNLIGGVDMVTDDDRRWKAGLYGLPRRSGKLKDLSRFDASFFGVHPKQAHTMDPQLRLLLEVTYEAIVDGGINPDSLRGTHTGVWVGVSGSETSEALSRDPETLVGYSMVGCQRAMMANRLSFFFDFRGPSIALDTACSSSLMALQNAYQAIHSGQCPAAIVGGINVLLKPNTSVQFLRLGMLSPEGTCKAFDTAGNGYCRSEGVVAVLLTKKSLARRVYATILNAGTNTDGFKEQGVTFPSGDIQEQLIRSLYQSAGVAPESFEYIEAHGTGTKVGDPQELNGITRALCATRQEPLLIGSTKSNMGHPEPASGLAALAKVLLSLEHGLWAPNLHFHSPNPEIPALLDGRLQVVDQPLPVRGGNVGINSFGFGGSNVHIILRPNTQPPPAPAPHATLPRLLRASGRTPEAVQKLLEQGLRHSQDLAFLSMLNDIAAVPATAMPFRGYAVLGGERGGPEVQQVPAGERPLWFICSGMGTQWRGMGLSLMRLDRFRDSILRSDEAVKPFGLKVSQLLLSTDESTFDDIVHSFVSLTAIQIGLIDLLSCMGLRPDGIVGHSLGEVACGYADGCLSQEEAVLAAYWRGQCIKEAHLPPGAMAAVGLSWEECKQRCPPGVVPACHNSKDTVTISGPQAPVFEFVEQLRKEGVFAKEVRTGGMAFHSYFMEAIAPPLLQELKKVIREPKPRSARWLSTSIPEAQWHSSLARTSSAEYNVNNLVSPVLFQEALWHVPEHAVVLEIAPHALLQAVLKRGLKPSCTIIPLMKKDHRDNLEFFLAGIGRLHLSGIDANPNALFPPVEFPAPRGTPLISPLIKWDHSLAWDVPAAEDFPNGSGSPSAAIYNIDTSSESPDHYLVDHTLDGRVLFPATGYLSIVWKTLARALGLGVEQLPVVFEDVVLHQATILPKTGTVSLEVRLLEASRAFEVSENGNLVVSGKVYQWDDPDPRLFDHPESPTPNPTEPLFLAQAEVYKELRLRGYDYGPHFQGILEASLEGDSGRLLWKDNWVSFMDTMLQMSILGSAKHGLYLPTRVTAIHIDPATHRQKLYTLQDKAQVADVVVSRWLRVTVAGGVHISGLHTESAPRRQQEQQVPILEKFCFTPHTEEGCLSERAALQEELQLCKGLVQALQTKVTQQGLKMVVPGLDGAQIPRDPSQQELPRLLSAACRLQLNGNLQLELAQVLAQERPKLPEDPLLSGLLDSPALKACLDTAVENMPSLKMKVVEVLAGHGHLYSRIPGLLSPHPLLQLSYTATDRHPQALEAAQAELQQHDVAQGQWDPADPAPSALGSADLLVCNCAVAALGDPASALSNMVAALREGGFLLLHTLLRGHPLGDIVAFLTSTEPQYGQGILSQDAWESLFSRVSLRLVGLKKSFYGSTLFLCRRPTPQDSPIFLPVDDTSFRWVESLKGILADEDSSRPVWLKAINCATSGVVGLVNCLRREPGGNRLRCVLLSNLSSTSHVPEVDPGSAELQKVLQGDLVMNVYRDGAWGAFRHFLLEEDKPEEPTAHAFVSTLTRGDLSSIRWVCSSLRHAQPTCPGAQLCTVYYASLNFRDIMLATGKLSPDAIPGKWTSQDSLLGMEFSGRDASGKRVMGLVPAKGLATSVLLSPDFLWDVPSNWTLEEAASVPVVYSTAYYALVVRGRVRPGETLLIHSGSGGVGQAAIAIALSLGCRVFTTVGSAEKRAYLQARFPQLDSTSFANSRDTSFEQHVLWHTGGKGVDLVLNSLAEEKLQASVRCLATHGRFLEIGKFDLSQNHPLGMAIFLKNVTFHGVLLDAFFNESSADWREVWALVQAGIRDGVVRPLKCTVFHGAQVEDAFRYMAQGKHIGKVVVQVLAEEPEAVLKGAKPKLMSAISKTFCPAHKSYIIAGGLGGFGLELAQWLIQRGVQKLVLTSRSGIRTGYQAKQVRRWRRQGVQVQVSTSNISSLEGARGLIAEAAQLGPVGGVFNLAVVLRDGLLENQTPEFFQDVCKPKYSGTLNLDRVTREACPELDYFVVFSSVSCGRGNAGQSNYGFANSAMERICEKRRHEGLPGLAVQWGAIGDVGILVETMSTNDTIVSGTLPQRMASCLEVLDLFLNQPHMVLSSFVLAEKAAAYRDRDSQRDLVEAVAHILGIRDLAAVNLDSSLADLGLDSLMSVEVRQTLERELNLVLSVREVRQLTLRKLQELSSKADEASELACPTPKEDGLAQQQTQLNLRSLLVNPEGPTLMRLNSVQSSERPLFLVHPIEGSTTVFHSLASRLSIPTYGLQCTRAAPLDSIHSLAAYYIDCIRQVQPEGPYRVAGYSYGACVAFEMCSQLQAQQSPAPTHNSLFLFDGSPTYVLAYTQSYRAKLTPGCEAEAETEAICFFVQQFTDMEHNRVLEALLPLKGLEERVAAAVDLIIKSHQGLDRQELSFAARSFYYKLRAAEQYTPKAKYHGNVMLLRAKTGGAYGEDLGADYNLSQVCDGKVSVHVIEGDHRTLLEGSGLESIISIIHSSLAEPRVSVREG
GASC-1 inh = inhibitors of GASC-1 histone demethylase, primary screen, biochemical, fluorescence, DELFIA europium; Lysine-specific demethylase 4C (Homo sapiens), Q9H3R0; GST-JMJD2C(1-420) H3K9me3 demethylation; inhibition, % at 2.35 µM; 0.069% of 330,000 active; AID 2099, 2009;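 active = more than half of a compound's replicate wells show inhibition beyond 50%, single wells judged on their own value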;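 note: signal counts dimethyl H3K9 product captured on neutravidin plate; 0% = median of DMSO wells and 100% = 0.3 times that DMSO median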
Arr-AP2 CP1 = inhibitors of arrestin peptide binding to AP2, confirmation, biochemical, cherry pick 1, flow cytometry beads | shares compounds with Arrestin-AP2 inh | inhibition, % at 10 µM | GST-AP2 beads, FITC arrestin peptide binding; GST-fused beta2-adaptin appendage, R879A mutant | 2% of 1,300 active | AID 504908, 2011;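 active = inhibition above a set limit, roughly 3 SD of non-fluorescent compound noise, cut at about 38% in these data; inactive = inhibition at or below that limit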;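 note: loss of bead fluorescence from 50 nM FITC arrestin peptide bound to appendage; 0% = negative control wells and 100% = excess unlabelled arrestin peptide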
GST GSH counter = GST-fluorescein capture on glutathione beads, confirmation, artefact control for arrestin-AP2 inhibitor project, biochemical, cherry pick 1, flow cytometry; 2% of 1,300 active; shares compounds with Arrestin-AP2 inh; inhibition, % at 10 µM; GST-fluorescein binding to GSH beads, fluorescence, counter-screen; AID 588338, 2011;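 active = inhibition above 50%, about 3 SD of the inhibition seen with non-fluorescent compounds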;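 note: fluorescein maleimide labelled GST captured on 4 micron glutathione beads; higher means more loss of bead fluorescence from quenching or blocked binding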
FAS-TE inh conf = FAS thioesterase domain inhibitors, confirmation, biochemical, fluorescence intensity, single concentration; shares compounds with FAS-TE inh; recombinant FAS-TE, OMFH fluorogenic substrate; inhibition, % at 15 µM; 45% of 2,300 active; AID 624325, 2012;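 active = compounds inhibiting the enzyme by at least 50% at 15 µM in any one of the replicates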;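 note: 0% = enzyme with DMSO only and 100% = wells lacking enzyme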
Active calls of the source: *; / = not tested or not shown.

SMILES	Arrestin-AP2 inh	SENP1 inh	FAS-TE inh	GASC-1 inh	Arr-AP2 CP1	GST GSH counter	others
CC(C)Cn1c(N)c(C(=O)COC(=O)c2ccc(Br)cc2)c(=O)n(C)c1=O	4	0	27	6	2	1
CC1CCCC(C)N1C(=O)COC(=O)CSc1ccc([N+](=O)[O-])cc1 (stereo not given)	75*	4	16	/	-6	-5
O=C(Nc1ccccc1)Oc1ccccc1N1CCOCC1	66*	1	2	-8	20	-2
C#CCOCCOCCOCCNc1nc(N2CCN(C(=O)[C@H](CCCN=C(N)N)n3cc(C(N)[C@@H](C)CC)nn3)CC2)nc(N2CCN(C(=O)[C@H](CC(N)=O)n3cc([C@@H](N)C(C)C)nn3)CC2)n1 (stereo not given in full)	25	2	-13	-5	/	/
O=C(c1ccc2ncsc2c1)N1CCN(c2ccccc2Cl)CC1	-24	1	7	-26	/	/
Cc1cc(NC(=O)c2cc(-c3ccc(C)c(C)c3)nc3ccccc23)no1	-2	-1	22	-5	/	/
CCc1nc2c(OCc3ccc(C(=O)OC)cc3)cccn2c1N(C)C(=O)c1ccc(C)cc1	/	-1	5	/	/	/
Cc1cnc(C(=O)Nc2cccc3ncccc23)cn1	11	-3	-13	-2	/	/
O=C(Nc1cccnc1)C1(F)C(F)(F)C(F)(F)C(F)(F)C(F)(F)C1(F)F	-5	-1	3	-3	/	/
CCc1ccc(C(=O)COC(=O)c2cc([N+](=O)[O-])ccc2NCCO)cc1	57*	0	84*	-3	-2	-7	FAS-TE inh conf=73*
COc1cc2c(cc1NC(=O)CSc1ccccc1)oc1ccccc12	0	-1	37	2	-8	-4
Cc1cccc(C(=O)OCC(=O)c2c(N)n(CC(C)C)c(=O)n(C)c2=O)c1[N+](=O)[O-]	-9	-1	20	0	/	/
CCOc1ccccc1OCCC(=O)Nc1ccc2c(c1)OCO2	2	-5	-4	1	-3	-1
C/C(=C\C(=O)c1ccncc1)Nc1ccccc1O	2	4	-7	2	/	/
COc1ccccc1NS(=O)(=O)c1ccc(C)c(C(=O)NCC2(N(C)C)CCCCC2)c1	6	1	0	6	3	-4
CCN1CCN(CCOc2cccc(Cl)c2Cl)CC1	15	0	-3	-41	/	/
C/C(Cl)=C/Cc1c(C)[nH]c2ccc(C)cc2c1=O	3	1	-5	8	/	/
CC(C(=O)NC1CCCCCC1)n1cc([N+](=O)[O-])cn1 (stereo not given)	9	0	4	1	/	/
Cc1cccc(C(=O)OCC(=O)c2c(N)n(CC(C)C)c(=O)n(C)c2=O)c1O	-10	1	18	13	-8	-5
Cc1ccc(N2C(=N)/C(=C3/Nc4ccccc4S3)C(c3ccccc3)C2=O)cc1 (stereo not given)	56*	-1	63*	-2	1	-3	FAS-TE inh conf=12
CC/C(=N\N=C1\SC(C)C(=O)N1Cc1ccco1)c1ccccc1 (stereo not given)	59*	2	15	4	5	-7
Cc1ccnc(NC(=O)CCC(=O)N(CC(=O)NC2CCCCC2)c2cccc(C)c2C)c1	3	-1	6	-2	/	/
COc1ccc(N2CCN(S(=O)(=O)CCNC(=O)/C=C/c3ccc4c(c3)OCO4)CC2)cc1	63*	0	-4	-9	0	-1
Cc1ccc(S(=O)(=O)N2CCCC(C(=O)NCC3CCCO3)C2)cc1 (stereo not given)	-5	1	-8	-15	/	/
CCN1CCN(S(=O)(=O)c2ccc(Cl)c(C(=O)NCCOc3ccc(C)cc3)c2)CC1	10	0	0	/	/	/
SMILES	Arrestin-AP2 inh	SENP1 inh	FAS-TE inh	GASC-1 inh	Arr-AP2 CP1	GST GSH counter	others
Cc1cc(C)nc(NC(=NCCc2c[nH]c3ccccc23)NC(=O)c2ccco2)n1	83*	0	21	17	-17	1
CC(C)C(c1nnnn1C1CCCC1)N1CCC(C(N)=O)CC1 (stereo not given)	7	3	-7	0	/	/
CC1CC(C)CN(C(=O)COC(=O)c2nccnc2N)C1 (stereo not given)	63*	-10	-5	-4	14	1
COc1ccc(NC(=S)N(CCCN2CCCC(C)C2)Cc2cccs2)cc1 (stereo not given)	54*	1	-2	-4	5	-7
CCCNC(=O)c1ccc(C2SCC(=O)N2Cc2ccccc2)cc1 (stereo not given)	5	1	-3	-8	/	/
C=C1CCN([C@@H](CC(C)C)C(=O)Nc2ccc(OC)cc2)S(=O)(=O)c2ccccc21	-6	-1	22	-47	/	/
CCC[C@@H](NS(=O)(=O)c1ccc(C)cc1)C(=O)Oc1ccc2c3c(c(=O)oc2c1)CCC3	57*	-106	43	2	-5	-4
Cc1cccc2nc(-c3cccnc3)c(Nc3ccccc3)n12	-2	0	-1	3	/	/
Cc1cc2ccccc2n2c(SCC(=O)N3CCOCC3)nnc12	5	1	-5	-6	/	/
CC(=O)c1ccc(OCCCC(=O)Nc2ccc3c(c2)OCCO3)cc1	-2	0	1	-1	-3	-3
C/C(=N\N1CCN(Cc2ccc(Cl)cc2)CC1)c1ccc(F)cc1	7	4	17	2	/	/
Cc1csc(NC(=O)c2ccc(Cn3nc(C)c(Br)c3C)o2)n1	58*	-2	3	-12	-15	3
N#Cc1c(C(F)(F)F)cc(-c2cccs2)nc1SC(C(=O)O)c1ccccc1 (stereo not given)	31	41	75*	3	/	/	FAS-TE inh conf=82*
COc1ccc(-c2nc3scc(-c4ccc(OC)c(OC)c4)c3c(=O)o2)cc1	-9	-12	9	0	/	/
CCOC(=O)C1=C(C)N(C)C(=O)NC1c1c(C)nn(-c2ccc(C)cc2)c1Cl (stereo not given)	-2	1	3	6	/	/
CC/C(=N\NC(N)=O)c1ccc(OC)c(OC)c1	40	0	-5	-1	/	/
